Source: PMC6683736 (The Journal of Cell Biology, 2019)

How the values were obtained:
Xenopus embryos = assay: Junctional localization in gastrula-stage embryos; type: in vivo, Xenopus laevis; settings: live confocal, mNeon-tagged
Method in brief: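 Embryos were microinjected in the animal hemisphere with mRNAs, either at the two-cell stage (each cell twice) or at the four-cell stage (once). They were raised to gastrula stage (10.5–12) and live-imaged by confocal. mNeon-tagged protein was coexpressed with BFP-ZO-1 (tight junction marker) and PLEKHA7-mCherry (adherens junction marker), and the junctional-to-cytosolic intensity ratio was quantified.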

Scribble = assay: Coimmunoprecipitation of SGEF constructs with GFP-Scribble, HEK293FT lysates; type: binding, Human; settings: GFP-trap nanobodies, WB
Dlg1 = assay: Coimmunoprecipitation of SGEF constructs with GFP-Dlg1, HEK293FT lysates; type: binding, Mouse; settings: GFP-trap nanobodies, WB
Method in brief: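 HEK293FT cells were co-transfected by calcium phosphate; medium was changed at 24 h and cells harvested at 48 h. Lysis was in Tris-HCl pH 7.4, MgCl2, 150 mM NaCl, 1% Triton X-100 and protease inhibitors. Equal protein was incubated with GFP-Trap beads for 1 h at 4°C, washed four times, then immunoblotted with anti-GFP and anti-myc (or anti-His).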

## mNeon-RhoG: mNeon-tagged small GTPase RhoG, 1–191
Xenopus embryos
  localization at apical junctional complex: more broadly localized along the lateral membrane

B1: Gly 45 residue for Pro: SGEF with Gly 45 replaced by Pro (protein, UniProt Q96DR7 1-871, looked up, variant G45P)
Rho guanine nucleotide …: MDGESEVDFSSNSITPLWRRRSIPQPHQVLGRSKPRPQSYQSPNPLLITDFPVEDGGTLLAAQIPAQVPTASDSRTVHRSPLLLGAQRRAVANGGTASPEYRAASPRLRRPKSPKLPKAVPGGSPKSPANGAVTLPAPPPPPVLRPPRTPNAPAPCTPEEDLTGLTASPVPSPTANGLAANNDSPGSGSQSGRKAKDPERGLFPGPQKSSSEQKLPLQRLPSQENELLENPSVVLSTNSPAALKVGKQQIIPKSLASEIKISKSNNQNVEPHKRLLKVRSMVEGLGGPLGHAGEESEVDNDVDSPGSLRRGLRSTSYRRAVVSGFDFDSPTSSKKKNRMSQPVLKVVMEDKEKFSSLGRIKKKMLKGQGTFDGEENAVLYQNYKEKALDIDSDEESEPKEQKSDEKIVIHHKPLRSTWSQLSAVKRKGLSQTVSQEERKRQEAIFEVISSEHSYLLSLEILIRMFKNSKELSDTMTKTERHHLFSNITDVCEASKKFFIELEARHQNNIFIDDISDIVEKHTASTFDPYVKYCTNEVYQQRTLQKLLATNPSFKEVLSRIESHEDCRNLPMISFLILPMQRVTRLPLLMDTICQKTPKDSPKYEVCKRALKEVSKLVRLCNEGARKMERTEMMYTINSQLEFKIKPFPLVSSSRWLVKRGELTAYVEDTVLFSRRTSKQQVYFFLFNDVLIITKKKSEESYNVNDYSLRDQLLVESCDNEELNSSPGKNSSTMLYSRQSSASHLFTLTVLSNHANEKVEMLLGAETQSERARWITALGHSSGKPPADRTSLTQVEIVRSFTAKQPDELSLQVADVVLIYQRVSDGWYEGERLRDGERGWFPMECAKEITCQATIDKNVERMGRLLGLETNV
Scribble
  interaction with Scribble: abolished the interaction

B2: SGEF ΔETNV: SGEF with deletion of the PBM, 1–867 (protein)
chain: MDGESEVDFSSNSITPLWRRRSIPQPHQVLGRSKPRPQSYQSPNGLLITDFPVEDGGTLLAAQIPAQVPTASDSRTVHRSPLLLGAQRRAVANGGTASPEYRAASPRLRRPKSPKLPKAVPGGSPKSPANGAVTLPAPPPPPVLRPPRTPNAPAPCTPEEDLTGLTASPVPSPTANGLAANNDSPGSGSQSGRKAKDPERGLFPGPQKSSSEQKLPLQRLPSQENELLENPSVVLSTNSPAALKVGKQQIIPKSLASEIKISKSNNQNVEPHKRLLKVRSMVEGLGGPLGHAGEESEVDNDVDSPGSLRRGLRSTSYRRAVVSGFDFDSPTSSKKKNRMSQPVLKVVMEDKEKFSSLGRIKKKMLKGQGTFDGEENAVLYQNYKEKALDIDSDEESEPKEQKSDEKIVIHHKPLRSTWSQLSAVKRKGLSQTVSQEERKRQEAIFEVISSEHSYLLSLEILIRMFKNSKELSDTMTKTERHHLFSNITDVCEASKKFFIELEARHQNNIFIDDISDIVEKHTASTFDPYVKYCTNEVYQQRTLQKLLATNPSFKEVLSRIESHEDCRNLPMISFLILPMQRVTRLPLLMDTICQKTPKDSPKYEVCKRALKEVSKLVRLCNEGARKMERTEMMYTINSQLEFKIKPFPLVSSSRWLVKRGELTAYVEDTVLFSRRTSKQQVYFFLFNDVLIITKKKSEESYNVNDYSLRDQLLVESCDNEELNSSPGKNSSTMLYSRQSSASHLFTLTVLSNHANEKVEMLLGAETQSERARWITALGHSSGKPPADRTSLTQVEIVRSFTAKQPDELSLQVADVVLIYQRVSDGWYEGERLRDGERGWFPMECAKEITCQATIDKNVERMGRLLGL
modifications: left off: myc (inferred from the legends of Figures 1 and 2), end not stated, kept
Dlg1
  interaction with Dlg1: still interacted efficiently with Dlg1
Scribble
  interaction with Scribble: no effect on the ability of SGEF to bind to Scribble

B3: T49A (protein, UniProt Q96DR7 1-871, looked up, variant T49A)
Rho guanine nucleotide …: MDGESEVDFSSNSITPLWRRRSIPQPHQVLGRSKPRPQSYQSPNGLLIADFPVEDGGTLLAAQIPAQVPTASDSRTVHRSPLLLGAQRRAVANGGTASPEYRAASPRLRRPKSPKLPKAVPGGSPKSPANGAVTLPAPPPPPVLRPPRTPNAPAPCTPEEDLTGLTASPVPSPTANGLAANNDSPGSGSQSGRKAKDPERGLFPGPQKSSSEQKLPLQRLPSQENELLENPSVVLSTNSPAALKVGKQQIIPKSLASEIKISKSNNQNVEPHKRLLKVRSMVEGLGGPLGHAGEESEVDNDVDSPGSLRRGLRSTSYRRAVVSGFDFDSPTSSKKKNRMSQPVLKVVMEDKEKFSSLGRIKKKMLKGQGTFDGEENAVLYQNYKEKALDIDSDEESEPKEQKSDEKIVIHHKPLRSTWSQLSAVKRKGLSQTVSQEERKRQEAIFEVISSEHSYLLSLEILIRMFKNSKELSDTMTKTERHHLFSNITDVCEASKKFFIELEARHQNNIFIDDISDIVEKHTASTFDPYVKYCTNEVYQQRTLQKLLATNPSFKEVLSRIESHEDCRNLPMISFLILPMQRVTRLPLLMDTICQKTPKDSPKYEVCKRALKEVSKLVRLCNEGARKMERTEMMYTINSQLEFKIKPFPLVSSSRWLVKRGELTAYVEDTVLFSRRTSKQQVYFFLFNDVLIITKKKSEESYNVNDYSLRDQLLVESCDNEELNSSPGKNSSTMLYSRQSSASHLFTLTVLSNHANEKVEMLLGAETQSERARWITALGHSSGKPPADRTSLTQVEIVRSFTAKQPDELSLQVADVVLIYQRVSDGWYEGERLRDGERGWFPMECAKEITCQATIDKNVERMGRLLGLETNV
Scribble
  interaction with Scribble: completely abolish the interaction

B4: 414–871: C-terminal half of SGEF: DH-PH domain, SH3 domain and PBM (protein, UniProt Q96DR7 414-871, looked up, fragment)
chain: LRSTWSQLSAVKRKGLSQTVSQEERKRQEAIFEVISSEHSYLLSLEILIRMFKNSKELSDTMTKTERHHLFSNITDVCEASKKFFIELEARHQNNIFIDDISDIVEKHTASTFDPYVKYCTNEVYQQRTLQKLLATNPSFKEVLSRIESHEDCRNLPMISFLILPMQRVTRLPLLMDTICQKTPKDSPKYEVCKRALKEVSKLVRLCNEGARKMERTEMMYTINSQLEFKIKPFPLVSSSRWLVKRGELTAYVEDTVLFSRRTSKQQVYFFLFNDVLIITKKKSEESYNVNDYSLRDQLLVESCDNEELNSSPGKNSSTMLYSRQSSASHLFTLTVLSNHANEKVEMLLGAETQSERARWITALGHSSGKPPADRTSLTQVEIVRSFTAKQPDELSLQVADVVLIYQRVSDGWYEGERLRDGERGWFPMECAKEITCQATIDKNVERMGRLLGLETNV
Dlg1
  interaction with Dlg1: showed no binding

B5: SGEF 1–350: SGEF deletion mutant 1–350 (protein)
chain: MDGESEVDFSSNSITPLWRRRSIPQPHQVLGRSKPRPQSYQSPNGLLITDFPVEDGGTLLAAQIPAQVPTASDSRTVHRSPLLLGAQRRAVANGGTASPEYRAASPRLRRPKSPKLPKAVPGGSPKSPANGAVTLPAPPPPPVLRPPRTPNAPAPCTPEEDLTGLTASPVPSPTANGLAANNDSPGSGSQSGRKAKDPERGLFPGPQKSSSEQKLPLQRLPSQENELLENPSVVLSTNSPAALKVGKQQIIPKSLASEIKISKSNNQNVEPHKRLLKVRSMVEGLGGPLGHAGEESEVDNDVDSPGSLRRGLRSTSYRRAVVSGFDFDSPTSSKKKNRMSQPVLKVVMED
modifications: left off: myc (inferred from the legend of Figure 2), end not stated, kept
Dlg1
  interaction with Dlg1: able to bind to Dlg1
